Rows were chosen to be rich in hits. Some 2.8% of all compounds tested hit in one or more screens of this group.
HCT116 bCat-KO – primary screen for growth suppressors in beta-catenin knockout HCT116 cells (colon tumor, human); HCT116 beta-catenin knockout viability, CellTiter-Glo, 60 h; active compounds read low; viability, % at 10 µM; 140,000 tested, 1.5% active; AID 818, 2007;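 active = viability at or under a set limit, the compound median less 4 SD, cut at about 6% in these data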;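 also: 0% = Hyamine 1622 control at 20 µM and 100% = untreated cell control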
Yeast lifespan up – compounds extending yeast replicative lifespan, primary screen, S. cerevisiae, OD615 | S. cerevisiae growth with nicotinamide; deaD strain in restrictive glucose medium | inhibition of the nicotinamide effect, % at 10 µM | 130,000 tested, 0.68% active;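 active = inhibition above a set limit, placed 3 SD over the median of all compounds, cut at about 26% in these data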;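 also: 0% = nicotinamide-treated wells and 100% = cells grown without nicotinamide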
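Material: Modified budding yeast, DeaD strain | Medium: Restrictive glucose medium | Probe or stimulus: 1.5 mM nicotinamide | Dosing: Single dose 10 µM compound, 0.25% DMSO | Times: 48 h at 30 °C | Technique: OD615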
PTEN del growth – growth suppression of PTEN-null HCT116, primary screen, cell-based, CellTiter-Glo. HCT116 PTEN-null viability, 60 h; active compounds read low. viability, % at 10 µM. 140,000 tested, 1.2% active;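 active = viability at or below a set limit, 4 SD under the median of all tested compounds, cut at about 3.7% in these data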;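 also: PTEN knockout HCT116 line with beta catenin targeted HCT116 as companion control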
Yeast growth inh – growth inhibitors of yeast BB579 in restrictive medium, primary screen, yeast lifespan-shortening project, S. cerevisiae; OD615, 48 h; inhibition, % at 10 µM; 140,000 tested, 0.51% active; AID 804, 2007;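 active = inhibition above a set limit, 3 SD over the mean compound inhibition, cut at about 44% in these data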
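controls = amphotericin B 10 µg/mL, positive | assay system = DeaD yeast strain BB579 | schedule = 48 h compound exposure at 30 °C after 4 h preincubation | detection = OD615 turbidity measurement | medium = restrictive CSMM-D medium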
SDO1 yeast rescue – growth rescue of sdo1-depleted yeast, primary screen, S. cerevisiae, bone marrow failure model | S. cerevisiae sdo1-depleted JHY4D growth rescue, OD600 30 h; active compounds read high; pdr5 snq2 efflux-pump mutant strain | z-score at 10 µM | 140,000 tested, 0.21% active;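 active = z-score above 3 at both the 24 hr and the 30 hr optical density reads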;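 also: z-score against mean and SD of all compound wells on the same plate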
The depositor's hits bear a star.

Results for CN(C)CCCN(C(=O)c1ccc2c(c1)CCCC2)c1nc2ccc(F)cc2s1 ?
HCT116 bCat-KO: 8; Yeast lifespan up: 6; PTEN del growth: 2.7*; Yeast growth inh: -24; SDO1 yeast rescue: -1.5

Results for c1ccc(-c2cc(-c3nnc4n3N=C(c3ccc5ccccc5c3)CS4)[nH]n2)cc1 ?
HCT116 bCat-KO: 6; Yeast lifespan up: -16; PTEN del growth: 1.9*; Yeast growth inh: -47; SDO1 yeast rescue: -1.6

What do the screens show for `Cc1cc(Nc2ccccc2)nn1C(=O)c1ccccc1`?
HCT116 bCat-KO: 1.5*; Yeast lifespan up: -19; PTEN del growth: 1.2*; Yeast growth inh: -15; SDO1 yeast rescue: -2.3

How did CCSc1ncc(/C=N/Nc2ccc(Cl)cc2)n1C do in these assays?
HCT116 bCat-KO: 58; Yeast lifespan up: -9; PTEN del growth: 60; Yeast growth inh: 95*; SDO1 yeast rescue: -2.1

What do the screens show for `O=Nc1c2nc3ccccc3n(O)c-2c2ccccc12`?
HCT116 bCat-KO: 65; Yeast lifespan up: -6; PTEN del growth: 56; Yeast growth inh: 64*; SDO1 yeast rescue: -3.2

Results for C/C(=N\NC(=O)CSCc1ccc([N+](=O)[O-])cc1)c1ccccc1O ?
HCT116 bCat-KO: 84; Yeast lifespan up: 3; PTEN del growth: 87; Yeast growth inh: -18; SDO1 yeast rescue: 0.32

What do the screens show for `CC(O)CN=c1cc(-c2ccccc2)oc2ccc(Cl)cc12` (stereo not drawn)?
HCT116 bCat-KO: 5.7*; Yeast lifespan up: -27; PTEN del growth: 5; Yeast growth inh: -6; SDO1 yeast rescue: 0.88

Results for Clc1cccc(-c2nnc(-c3ccccc3)o2)c1 ?
HCT116 bCat-KO: 2.4*; Yeast lifespan up: -22; PTEN del growth: 7; Yeast growth inh: -20; SDO1 yeast rescue: 0.8

Results for Cc1cccc2sc(NNC(=O)c3cc(-c4cccs4)nc4ccccc34)nc12 ?
HCT116 bCat-KO: 2.3*; Yeast lifespan up: 6; PTEN del growth: 6; Yeast growth inh: -32; SDO1 yeast rescue: -1.8

What do the screens show for `O=C(CNc1ccccc1)N/N=C/c1ccc2c(c1)OCCO2`?
HCT116 bCat-KO: 94; Yeast lifespan up: -8; PTEN del growth: 81; Yeast growth inh: -22; SDO1 yeast rescue: 0.18

Results for CCOC(=O)c1c(/N=C/c2cccc([N+](=O)[O-])c2O)sc(C)c1C ?
HCT116 bCat-KO: 99; Yeast lifespan up: -6; PTEN del growth: 92; Yeast growth inh: 75*; SDO1 yeast rescue: 0.63

What do the screens show for `Cc1ccc(-c2nnc3n2N=C(c2ccccc2Br)CS3)cc1`?
HCT116 bCat-KO: 41; Yeast lifespan up: -1; PTEN del growth: 37; Yeast growth inh: -24; SDO1 yeast rescue: -1.7

How did COc1cccc(/C=C/C(=O)c2ccc(NS(=O)(=O)c3ccc(C)cc3)cc2)c1 do in these assays?
HCT116 bCat-KO: 101; Yeast lifespan up: -4; PTEN del growth: 95; Yeast growth inh: -2; SDO1 yeast rescue: 0.08

Results for CC(C)(C)NS(=O)(=O)c1ccc(OCC(=O)NCCC2=CCCCC2)cc1 ?
HCT116 bCat-KO: 103; Yeast lifespan up: -10; PTEN del growth: 98; Yeast growth inh: -29; SDO1 yeast rescue: 0.24

What do the screens show for `COC(=O)C(CC(=O)c1ccc(Br)cc1)n1ccnc1` (stereo not drawn)?
HCT116 bCat-KO: 2.6*; Yeast lifespan up: 7; PTEN del growth: 2.7*; Yeast growth inh: -11; SDO1 yeast rescue: -3.5

How did O=c1cc(-c2ccccc2Cl)oc2cc(O)cc(O)c12 do in these assays?
HCT116 bCat-KO: 99; Yeast lifespan up: 5; PTEN del growth: 90; Yeast growth inh: -56; SDO1 yeast rescue: -0.25

What do the screens show for `CCc1nc2c(c(=O)c3ccccc3n2C)c(=O)n1CCc1ccc(OC)cc1`?
HCT116 bCat-KO: 34; Yeast lifespan up: 7; PTEN del growth: 31; Yeast growth inh: -21; SDO1 yeast rescue: -2.1

How did CCOC(=O)C1=C(C)n2c(s/c(=C/c3cccc([N+](=O)[O-])c3)c2=O)=NC1c1ccc(O)c(OC)c1 (stereo not drawn) do in these assays?
HCT116 bCat-KO: 1.9*; Yeast lifespan up: -5; PTEN del growth: 7; Yeast growth inh: -26; SDO1 yeast rescue: -1.5

Results for Cc1conc1NC(c1cccs1)c1ccc2cccnc2c1O (stereo not drawn) ?
HCT116 bCat-KO: 3.5*; Yeast lifespan up: 0; PTEN del growth: 2.6*; Yeast growth inh: 62*; SDO1 yeast rescue: 0.46

What do the screens show for `O=C(NC(c1ccccc1)c1cc(Cl)c2cccnc2c1O)c1cccnc1` (stereo not drawn)?
HCT116 bCat-KO: 6; Yeast lifespan up: -6; PTEN del growth: 8; Yeast growth inh: 28; SDO1 yeast rescue: -1.2

What do the screens show for `CCCN(CCC)CCNC(=O)C1CCN(Cc2nc(-c3ccc(Cl)cc3)oc2C)CC1`?
HCT116 bCat-KO: 2.2*; Yeast lifespan up: -13; PTEN del growth: 2.2*; Yeast growth inh: -66; SDO1 yeast rescue: 0.32

What do the screens show for `O=C(Oc1cc2oc(=O)c3c(c2cc1Cl)CCCC3)c1cccs1`?
HCT116 bCat-KO: 100; Yeast lifespan up: 0; PTEN del growth: 106; Yeast growth inh: -33; SDO1 yeast rescue: -1.1

Results for CCc1ccc2c(c1)CCCN2C(=O)c1ccccc1C(=O)O ?
HCT116 bCat-KO: 80; Yeast lifespan up: 34*; PTEN del growth: 80; Yeast growth inh: -42; SDO1 yeast rescue: -0.03

What do the screens show for `C=CCn1c(NS(=O)(=O)c2ccccc2)c(S(=O)(=O)c2ccc(C)cc2)c2nc3ccccc3nc21`?
HCT116 bCat-KO: 91; Yeast lifespan up: 14; PTEN del growth: 99; Yeast growth inh: -19; SDO1 yeast rescue: 0.77

How did CN(C)S(=O)(=O)c1cccc(NC(=S)NN=C(Cc2ccccc2)Cc2ccccc2)c1 do in these assays?
HCT116 bCat-KO: 87; Yeast lifespan up: -3; PTEN del growth: 89; Yeast growth inh: -8; SDO1 yeast rescue: 0.3

How did CCCCC(CC)Cn1c(O)c(/C=C2\C=NN=C2c2ccccc2)sc1=S (stereo not drawn) do in these assays?
HCT116 bCat-KO: 2.1*; Yeast lifespan up: -1; PTEN del growth: 1.6*; Yeast growth inh: -32; SDO1 yeast rescue: 0.87

Results for CC(C)NC(=O)COc1ncnc2sccc12 ?
HCT116 bCat-KO: 100; Yeast lifespan up: -16; PTEN del growth: 113; Yeast growth inh: 7; SDO1 yeast rescue: 0.8

How did O=S(=O)(N/N=C1/CC(c2ccccc2)Oc2ccccc21)c1ccc(Br)cc1 (stereo not drawn) do in these assays?
HCT116 bCat-KO: 79; Yeast lifespan up: 2; PTEN del growth: 73; Yeast growth inh: -42; SDO1 yeast rescue: -1.5

Results for CCOC(=O)c1c(C)oc2c1c(C=NCC1CCCO1)c(O)c1ccccc12 (stereo not drawn) ?
HCT116 bCat-KO: 70; Yeast lifespan up: 29*; PTEN del growth: 70; Yeast growth inh: -62; SDO1 yeast rescue: -0.73

How did COc1ccc(C(=O)Oc2ccc(F)cc2C(=O)/C=C/c2ccc(OC)c(OC)c2)cc1 do in these assays?
HCT116 bCat-KO: 98; Yeast lifespan up: 1; PTEN del growth: 101; Yeast growth inh: -26; SDO1 yeast rescue: -1.4

Compound activity deposited in PubChem BioAssay by several laboratories.
